Bioassay records (PubChem)
STEP block = blocks human striatal-enriched tyrosine phosphatase; 360,000 compounds, 0.25% hits; inhibition, % at 20 µM; recombinant STEP, OMFP fluorogenic substrate, fluorescence;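 active = inhibition at 20 µM, scaled per plate between control wells, above about 37%, limit read from the data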;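 also: 0% = DMSO with enzyme and substrate and 100% = substrate only without enzyme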
Target sequence (P54829 whole entry, looked up): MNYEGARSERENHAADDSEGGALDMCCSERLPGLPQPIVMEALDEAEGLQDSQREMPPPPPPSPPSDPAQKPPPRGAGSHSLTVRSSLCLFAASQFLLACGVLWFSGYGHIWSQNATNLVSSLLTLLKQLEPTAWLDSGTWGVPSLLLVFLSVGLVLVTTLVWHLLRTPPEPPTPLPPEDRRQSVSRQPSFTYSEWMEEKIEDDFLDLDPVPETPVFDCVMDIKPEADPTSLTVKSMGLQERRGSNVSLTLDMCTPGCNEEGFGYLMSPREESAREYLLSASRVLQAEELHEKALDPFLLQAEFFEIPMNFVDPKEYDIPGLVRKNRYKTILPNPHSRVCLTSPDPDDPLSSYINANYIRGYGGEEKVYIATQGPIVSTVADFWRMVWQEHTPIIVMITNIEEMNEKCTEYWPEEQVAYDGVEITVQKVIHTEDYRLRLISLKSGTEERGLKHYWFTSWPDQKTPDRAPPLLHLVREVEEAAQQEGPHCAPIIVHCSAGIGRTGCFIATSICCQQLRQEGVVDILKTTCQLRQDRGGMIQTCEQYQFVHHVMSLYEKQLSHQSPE
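Material: STEP (striatal-enriched tyrosine phosphatase) enzyme, cell-free | Medium: 50 mM Bis-Tris pH 6.0 with 2.5 mM DTT and 0.005% Tween 20 | Read-out: Percent inhibition scaled to no-enzyme and uninhibited-enzyme controls, plate-pattern corrected | Signal: Fluorescence read at 480 nm ex / 540 nm em | Times: 20 min reaction, room temperature, in the dark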
LMPTP block = blocks human LMPTP phosphatase; P24666; recombinant LMPTP-A, OMFP fluorogenic substrate, fluorescence intensity; inhibition, % at 20 µM; 360,000 compounds, 0.22% hits; AID 651560;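 active = compounds that cut the enzyme signal by at least half of the control window in the single-dose screen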;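 also: plate controls were DMSO wells with enzyme plus substrate for no effect and substrate without enzyme for full effect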
Target sequence (P24666 whole entry, looked up): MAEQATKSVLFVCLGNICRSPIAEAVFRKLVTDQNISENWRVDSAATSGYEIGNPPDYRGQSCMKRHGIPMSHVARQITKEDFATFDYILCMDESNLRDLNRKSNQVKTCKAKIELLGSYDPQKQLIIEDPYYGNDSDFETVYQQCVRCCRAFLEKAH
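Test system – LMPTP-A enzyme · Amount – LMPTP-A at 0.625 nM final in the reaction · Buffer or medium – Bis-Tris pH 6.0, DTT, detergent · Reagent – OMFP 400 µM · Doses – single 20 µM dose · Schedule – reaction 50 min, room temperature, dark · Detection – fluorescence intensity of OMFP turnover product · Evaluation – percent inhibition versus substrate-only and uninhibited controls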
Pemphigus Ab inh = inhibitors of pemphigus antibody binding to human desmoglein-3; P32926; AID 588358; DSG3-coupled beads, scFv-anti-DSG3-GFP binding, flow cytometry; active compounds read low; 310,000 compounds, 0.48% hits; binding (percent of control), % at 10 µM;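 active = binding more than 3 SD below its plate's average and above zero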;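 also: hits lower antibody fragment binding to DSG3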
SUMO1-SIM PPI = SUMO1-SIM interaction modulation. inhibition, % at 20 µM. 360,000 compounds, 0.33% hits. SUMO1 binding to a labelled peptide, TR-FRET, 1 h; in the data active = inhibition above about 37%
Scp-1 inhibitor = blocks human Scp-1 phosphatase activity; Q9GZU7; Recombinant Scp1, phosphopeptide, malachite green phosphate absorbance; inhibition, % at 20 µM; 340,000 compounds, 0.88% hits;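 active = inhibition above about 50% at 20 µM, limit read from the data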;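 also: plate controls were DMSO wells with enzyme for no effect and wells lacking enzyme for full effect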
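Incubation: 45 min enzyme reaction at room temperature / System: truncated SCP-1 phosphatase (76-261aa) / Reagent: Phospho 17-mer peptide substrate / Buffer or medium: Acidic Tris acetate buffer with magnesium and detergent / Signal: absorbance at 630 nm / Doses: one concentration, 20 µM, with 1.0% DMSO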
Active calls of the source: *; x = no result shown. In the library only some 1.7% were active in any assay of this set; here they are far more common.

SMILES | STEP block | LMPTP block | Pemphigus Ab inh | SUMO1-SIM PPI | Scp-1 inhibitor
O=C(O)c1cc(-c2ccco2)nn1-c1ccc(Cl)cc1 | 11.2 | 10.8 | 101.3 | 25.3 | 66.8*
COC(=O)C1C2C=CC(C3CC23)C1C(=O)OCC(=O)c1ccccc1 (stereo not given) | -3.3 | -0.8 | x | 45.2* | -8.0
Cc1ccc(NC(=O)Cn2c(=O)c3cccn3c3ccccc32)c(Cl)c1 | 1.5 | 3.8 | 31.9* | 3.5 | 7.4
COc1ccc(C(=O)N/C(=C\c2cn(S(=O)(=O)N(C)C)c3ccccc23)C(=O)N2CCCC2)cc1 | -0.3 | 0.4 | 108.1 | -2.5 | x
Cc1ccc(S(=O)(=O)CCC(=O)Nc2cccc(C)c2)cc1 | -3.0 | -2.6 | 94.1 | 1.2 | -3.9
CCn1cc(C(=O)OCC(=O)NCc2ccc3c(c2)OCO3)c(=O)c2ccc(C)nc21 | 1.4 | -0.9 | 108.0 | 0.8 | -14.7
O=C1NC(=O)/C(=C\c2ccc(O)cc2O)S1 | 1.2 | 32.0 | 98.9 | 9.6 | 53.1*
O=C(NCc1cccnc1)C1C2C=CC(C2)C1C(=O)Nc1cccc(C(F)(F)F)c1 (stereo not given) | 3.4 | -0.2 | 95.9 | 40.3* | x
Cn1c(O)c(N=NC(=O)c2ccccc2O)c2ccccc21 | 1.1 | 3.6 | 104.7 | -12.6 | 26.2
Cc1sc(NC(=O)CSc2nnc(COc3ccccc3)n2C)c(C#N)c1C | -1.0 | -1.3 | 99.0 | -0.8 | -7.8
CC1CCc2c(nc3sc4c(c3c2N)CCCC4)C1 (stereo not given) | 1.4 | 5.7 | 94.9 | 0.7 | -9.6
O=C(Nc1cc2c(oc1=O)CCCC2=O)c1ccc(Cl)cc1 | 3.5 | 35.2 | 103.3 | -13.6 | 68.0*
O=C(CSc1nc(-c2ccccc2Cl)ns1)NCc1ccc2c(c1)OCO2 | 0.0 | -1.5 | 74.7* | -1.8 | -7.1
COc1ccc(C(=O)NCCN2CCCC2)cc1[N+](=O)[O-] | -1.2 | -2.8 | 134.0 | -11.5 | -9.5
Cc1ccc(S(=O)(=O)N(C)C)cc1NC(=O)c1cc(=O)[nH]c2ccccc12 | -1.9 | -0.1 | 94.0 | -0.4 | -5.4
CC(OC(=O)c1cc2sccc2n1C)C(=O)NCC1CCCO1 (stereo not given) | -0.3 | -2.2 | 107.0 | 1.4 | 1.8
COc1ccccc1C(=O)COC(=O)c1cc(=O)[nH]c2ccccc12 | 0.2 | -0.7 | 105.1 | -30.7 | -4.8
CC(=O)N1CCN(c2nc(-c3ccco3)c3c(c2C#N)CC(C)(C)SC3)CC1 | 2.9 | 1.0 | 100.9 | 8.1 | -11.9
N=C1C(c2nc3ccccc3s2)=C(O)CN1NC(=O)c1ccco1 | 2.0 | -1.4 | 75.7* | -4.3 | 5.8
Cc1ccc(NC(=O)C2CCN(S(=O)(=O)c3ccc4c(c3)NC(=O)C(C)S4)CC2)cc1Cl (stereo not given) | -1.6 | 3.4 | 114.8 | 1.6 | -11.0
COc1ccc2nc3cc(Cl)ccc3c(Nc3cc(C(C)C)c(O)cc3C)c2c1 | 13.3 | 5.4 | 106.8 | 3.0 | -3.0
CC(C)(C)S(=O)N1Cc2cc(C(=O)N3CCOCC3)nc(-c3cccc(Br)c3)c2[C@@H]1CCO (stereo not given in full) | -0.5 | -0.6 | x | -8.0 | x
COc1ccccc1OCCSc1nc2ccccc2n1CCC(=O)O | -1.0 | -1.4 | 106.2 | 9.1 | 8.9
N#CCC(=O)Nc1ccc(C(=O)NNC(=S)NC2CC2)cc1 | 1.1 | -0.8 | 100.8 | 0.1 | 3.1
CCOC(=O)c1cnc(SSc2ncc(C(=O)OCC)c(N)n2)nc1N | -2.8 | 78.3* | 121.4 | -2.3 | 3.8
SMILES | STEP block | LMPTP block | Pemphigus Ab inh | SUMO1-SIM PPI | Scp-1 inhibitor
COc1ccc(C(=O)N2CCC(C)(C(=O)NS(=O)(=O)C3CC3)C2)c(OC)c1 (stereo not given) | -1.5 | -1.7 | x | 2.7 | x
O=C(O)c1ccc(N2C(=O)c3cccnc3C2=O)cc1 | 0.1 | -0.3 | 92.2 | -3.6 | -3.3
[O-][n+]1c2ccccc2[n+]([O-])c2cc(O)ccc21 | 10.7 | 20.1 | 87.9 | 21.1 | 57.4*
C#Cc1cccc(NC(=O)c2ccc3c(c2)C(=O)N(Cc2cccnc2)C3=O)c1 | -1.5 | 4.4 | 104.1 | -28.8 | -2.4
CN1CCN(S(=O)(=O)c2cccc(C(=O)Oc3ccc(C(C)(C)C)cc3)c2)CC1 | -0.4 | -3.6 | 100.1 | -0.2 | -0.4
C[C@H]1CN([C@@H](C)CO)C(=O)c2cccc(NS(=O)(=O)c3cn(C)cn3)c2O[C@H]1CN(C)S(C)(=O)=O | -1.7 | -0.8 | 100.5 | -2.1 | 10.6
Cc1ccn(C(=O)c2ccc(NC(=O)C3CC3)cc2)n1 | -4.0 | 1.2 | 73.5* | 1.5 | -8.1
O=C(O)Cc1ccc(O)c(F)c1 | -0.7 | -0.6 | 67.8* | -2.1 | -8.8
COc1cc2c(cc1NC(=S)NC(=O)/C=C/c1ccc(OC)c(OC)c1)oc1ccccc12 | -1.7 | 3.5 | 67.8* | -3.0 | -0.8
CCCCn1c(N)c(N(CCC(C)C)C(=O)c2cc(-c3ccco3)nc3ccccc23)c(=O)[nH]c1=O | 11.5 | 9.2 | x | 0.9 | 61.4*
COc1ccc(/C=C/C(=O)Nc2cc(=O)n(C)c(=O)n2C)cc1 | 2.1 | -1.7 | 106.4 | -22.6 | -2.7
COc1ccc(NC(=S)N2CCN(S(=O)(=O)c3ccccc3)CC2)cc1 | 3.8 | 2.3 | 111.8 | 13.5 | -12.7
S=c1[nH]nc2ccc3ccccc3n12 | 0.0 | 71.5* | x | -3.3 | x
Cc1nnc2c(SC(C)C)nc3ccccc3n12 | 0.7 | -1.0 | 100.2 | -4.8 | -4.7
CCCn1c(C)nc2c(c1=O)c1nc3ccccc3nc1n2-c1ccccc1 | -1.1 | -0.6 | 87.6* | -7.0 | -13.3
Cn1nc(CC(=O)NC2CCCCC2)c2ccccc2c1=O | -1.5 | -2.0 | 98.3 | -4.8 | -5.6
Cc1ccc(CN2C(=O)N/C(=C\c3ccc(-c4ccc(C(=O)O)cc4C)o3)C2=O)cc1 | 10.4 | 3.6 | 92.8 | 20.6 | 70.8*
COc1ccc(C(C(=O)NC(C)(C)C)N(Cc2cccnc2)C(=O)CCC(=O)Nc2cc(C)on2)cc1 (stereo not given) | -1.3 | 0.8 | x | -1.2 | -9.8
COc1ccc(-n2c(=S)[nH]c3cc(C(=O)N(C)Cc4ccccc4)ccc3c2=O)cc1 | 1.9 | -0.7 | 91.8 | 0.0 | -10.3
COc1ccc(-c2cc(=O)c3c(C)cc(O)cc3o2)cc1 | 2.7 | 18.1 | 98.3 | 45.1* | 46.8
O=C(O)CCC1C(=O)NC(=O)CC1c1ccccc1 (stereo not given) | 1.7 | -1.1 | x | 5.9 | x
CC1=CC(C)(C)N(C(=O)CSc2ncn[nH]2)c2ccc(C)cc21 | 0.2 | -1.0 | 124.2 | 43.2* | -7.2
CCN(c1ccccc1)S(=O)(=O)c1ccc(Cl)c(NC(=O)CSc2ncn[nH]2)c1 | 0.6 | -1.8 | x | 1.5 | -2.3
CCCCn1c(NC(=O)c2ccccc2)c(C#N)c2nc3ccccc3nc21 | 1.8 | 16.1 | 90.4 | 42.2* | -5.2
Clc1ccc(-c2ccc(C=Nc3ccc(N4CCOCC4)cc3)o2)c(Cl)c1 | 3.2 | 10.9 | 26.7* | -14.5 | -0.6
